ChEMBL document CHEMBL5390200, “Synthesis and evaluation of DAG-lactone derivatives with HIV-1 latency reversing activity” (Eur J Med Chem, 2023)

Assays:
[1] = system: Human immunodeficiency virus 1; experiment: HIV1-latency reversing activity in human ACH-2 cell line incubated for 48 hrs; assay type: functional, organism-based; settings: Human immunodeficiency virus 1, ACH-2, 48 h
[2] = system: Human immunodeficiency virus 1; experiment: HIV1-latency reversing activity in human J-Lat 10.6 cells assessed as change in GFP expression incubated for 24 hrs by flow cytometric analysis; assay type: functional, organism-based; settings: Human immunodeficiency virus 1, J-Lat 10.6, 24 h
Method in brief: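 Cells seeded at 2 × 10^5 per well and exposed to a range of compound concentrations for 24 h; 10 nM PMA served as reference. GFP-positive cells counted by flow cytometry. Means ± SD from at least two independent experiments.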

[3] = Cytotoxicity against human Jurkat cells assessed as reduction in cell viability incubated for 24 hrs by Ghost dye 780 staining based flow cytometric analysis; assay type: toxicity
[4] = target: Protein kinase C delta type (Homo sapiens, UniProt Q05655); experiment: Binding affinity to PKCdelta C1B domain (231 to 281 residues) (unknown origin) by 6-methoxynaphthalene DAG lactone probe based fluorescence quenching assay
[5] = Stability of the compound assessed as porcine liver esterase-mediated hydrolysis measured after 1 to 24 hrs by HPLC analysis; assay type: ADME, Sus scrofa; settings: pig, isolated protein; time 1-24 hrs
Method in brief: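 Compounds taken from 100 mM DMSO stock to 1 mM final in 50 mM HEPES pH 7.2 with 0.01 U PLE, then held at 37 °C. Aliquots sampled at 1, 3, 6 and 24 h and quenched into equal volume MeCN/0.1% TFA. C18 reversed-phase HPLC with 0–95% MeCN gradient over 40 min, UV detection at 245 nm. Residual peak area normalized to 0 h.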

[6] = system: Human immunodeficiency virus 1; experiment: HIV1-latency reversing activity in human U1 cells incubated for 2 days; assay type: functional, organism-based; settings: Human immunodeficiency virus 1, U1, 48 h

Chain of Protein kinase C delta type (Q05655 whole entry, the tested form may be a part): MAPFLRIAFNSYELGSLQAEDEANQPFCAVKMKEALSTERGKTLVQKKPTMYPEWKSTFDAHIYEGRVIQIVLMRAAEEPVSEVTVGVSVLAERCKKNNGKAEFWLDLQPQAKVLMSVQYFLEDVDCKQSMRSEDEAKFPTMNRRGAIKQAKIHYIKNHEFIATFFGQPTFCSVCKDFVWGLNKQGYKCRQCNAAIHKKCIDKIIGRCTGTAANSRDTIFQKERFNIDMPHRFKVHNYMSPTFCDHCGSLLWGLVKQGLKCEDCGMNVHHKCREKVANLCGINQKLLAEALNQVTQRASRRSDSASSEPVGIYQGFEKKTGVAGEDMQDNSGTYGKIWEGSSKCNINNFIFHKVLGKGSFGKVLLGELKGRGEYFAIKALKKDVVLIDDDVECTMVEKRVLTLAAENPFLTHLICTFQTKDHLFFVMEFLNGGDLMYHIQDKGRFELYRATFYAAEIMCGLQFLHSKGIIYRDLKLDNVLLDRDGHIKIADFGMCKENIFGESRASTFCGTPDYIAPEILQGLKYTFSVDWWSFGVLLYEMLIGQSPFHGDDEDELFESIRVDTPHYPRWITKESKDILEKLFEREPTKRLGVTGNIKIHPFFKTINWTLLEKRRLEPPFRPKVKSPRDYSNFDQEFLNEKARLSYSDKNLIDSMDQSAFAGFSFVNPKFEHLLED

Structure (SMILES)	EC50 [2]	CC50 at 24 h [3]	further results
CCCCCCCCCCc1ccc2c(c1)N(C)[C@@H](C(C)C)C(=O)N[C@H](CO)C2			EC50 [1]: 25 nM
CCCCCCCCCC(=O)OCC1(CO)CC(=C(C)C)C(=O)O1 (centres undefined)	> 10000 nM	> 10000 nM	IC50 ([4]; read-out: IC50): 2200 nM; Stability [5]: Unstable
CCCCCCCC(CCCCCCC)C(=O)OCC1(CO)CC(=C(C)C)C(=O)O1 (centres undefined)	380 nM	> 10000 nM	
CC(C)=C1CC(CO)(COC(=O)C(C)C)OC1=O (centres undefined)	> 10000 nM		
C=C(C)[C@]12C[C@@H](COC(=O)c3ccccc3)[C@@]34O[C@@]5(O[C@@H]1[C@@H]3[C@@H]1O[C@]1(CO)[C@@H](O)[C@@]1(O)[C@H]4[C@H]([C@H](C)[C@@H]1OC(=O)c1ccccc1)[C@H](C)CCCCCC[C@H]5O)O2			EC50 [6]: 0.018 nM
CCCC(CCC)C(=O)OCC1(CO)CC(=C(C)C)C(=O)O1 (centres undefined)	2000 nM	> 10000 nM	Stability [5]: Stable
CCCCC(=O)OCC1(CO)CC(=C(C)C)C(=O)O1 (centres undefined)	> 10000 nM		
CCC(CC)C(=O)OCC1(CO)CC(=C(C)C)C(=O)O1 (centres undefined)	> 10000 nM		
CC(=O)O[C@@]12C[C@@H](C)[C@@]3(O)[C@@H](C=C(CO)C[C@]4(O)C(=O)C(C)=C[C@@H]34)[C@@H]1C2(C)C [PROSTRATIN]		> 10000 nM	

Now from value to compound, other results behind:

EC50 [2]	Structure (SMILES)	CC50 at 24 h [3]	further results
> 10000 nM	CC(C)=C1CC(CO)(COC(=O)C2CCC(C)CC2)OC1=O (centres undefined)		
220 nM	CCCCCCC(CCCCCC)C(=O)OCC1(CO)CC(=C(C)C)C(=O)O1 (centres undefined)	> 10000 nM	IC50 ([4]; read-out: IC50): 690 nM; Stability [5]: Stable
> 10000 nM	CC(C)=C1CC(CO)(COC(=O)C(C)(C)C)OC1=O (centres undefined)	> 10000 nM	IC50 ([4]; read-out: IC50): > 10000 nM; Stability [5]: Stable
430 nM	CCCCCC(CCCCC)C(=O)OCC1(CO)CC(=C(C)C)C(=O)O1 (centres undefined)	> 10000 nM	
> 10000 nM	CC(C)=C1CC(CO)(COC(=O)c2ccc3ccccc3c2)OC1=O (centres undefined)		
> 10000 nM	CC(C)=C1CC(CO)(COC(=O)C2CCCCC2)OC1=O (centres undefined)		
820 nM	CCCCC(CCCC)C(=O)OCC1(CO)CC(=C(C)C)C(=O)O1 (centres undefined)	> 10000 nM	
> 10000 nM	CC(=O)OCC1(CO)CC(=C(C)C)C(=O)O1 (centres undefined)	> 10000 nM	IC50 [4]: Not Active
> 10000 nM	CC(C)=C1CC(CO)(COC(=O)c2ccccc2)OC1=O (centres undefined)		
340 nM	CCCCCCCCC(CCCCCCCC)C(=O)OCC1(CO)CC(=C(C)C)C(=O)O1 (centres undefined)	> 10000 nM	
310 nM	CCCCCCCCCC(CCCCCCCCC)C(=O)OCC1(CO)CC(=C(C)C)C(=O)O1 (centres undefined)	> 10000 nM	IC50 ([4]; read-out: IC50): 560 nM
